Series [1] can be described thus: Antiproliferative activity against BALB/c mouse splenocytes assessed as inhibition of [3H]thymidine incorporation into DNA at 100 uM after 24 hrs […] relative to control. The format is cell-based, Splenocyte. In a few lines: (§1)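 Spleens from male BALB/c mice (5–6 weeks) were teased into single cells in RPMI-1640 with 20 mM Hepes (pH 7.35) and checked by trypan blue. After 30 min preincubation, 10^6 cells/ml were held in medium with 15% FCS, with compound dissolved in medium. Incubation was at 37° in air-CO₂ (95:5). [³H]-thymidine (2 μCi/ml) was added after 1 h and the run stopped 24 h later. Read-out is cpm/10^6 cells; % inhibition = [1 − cpm treated/cpm control]×100; Student's t-test.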
(Incorporation of labelled thymidine or its analogues reports DNA synthesis.)

The nature of series [2]: Antiproliferative activity against BALB/c mouse splenocytes assessed as inhibition of [3H]thymidine incorporation into DNA at 10 uM after 24 hrs […] relative to control. It counts as cell-based, Splenocyte. The essentials:
as §1

Series [3] in a line: Antiproliferative activity against BALB/c mouse splenocytes assessed as inhibition of [3H]thymidine incorporation into DNA at 1 uM after 24 hrs […] relative to control. The format is cell-based, Splenocyte. In a few lines:
as §1

Series [4] in a line: Antiproliferative activity against Syrian hamster hepatoma cells assessed as inhibition of [3H]thymidine incorporation into DNA at 100 uM after 24 hrs […] relative to control. It counts as functional. Particulars: Mesocricetus auratus. The essentials: (§2)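 Hepatoma was raised in Syrian hamsters by s.c. Kirkman-Robbins hepatoma pulp. Tumour cells were freed mechanically and with 0.4% collagenase plus 0.2% trypsin (>95% viable). After 30 min preincubation, 0.5×10^6 cells/ml were held in RPMI-1640 with 15% FCS and compound in medium at 37°, air-CO₂ (95:5). [³H]-thymidine (2 μCi/ml) was added at 1 h and incubation ended 24 h later. Read-out is cpm/10^6 cells; % inhibition vs control; Student's t-test.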

A short description of series [5]: Antiproliferative activity against Syrian hamster hepatoma cells assessed as inhibition of [3H]thymidine incorporation into DNA at 10 uM after 24 hrs […] relative to control. It counts as functional. The settings on record: Mesocricetus auratus. In a few lines: as §2

The inhibition is the change of the read-out against control, counted positive when it falls.

On to `CC(C)CC(=O)O[C@@H]1OC=C(CO[C@@H]2O[C@H](CO)[C@@H](O)[C@H](O)[C@H]2O)[C@@H]2CC=C(CO)[C@@H]12`, for which the inhibition at 24 h, 100 µM in series [1] worked out at 59%. The inhibition at 24 h, 10 µM in series [2] was found to be 24%. Further, the inhibition at 24 h, 1 µM in series [3] was 4%. Moreover, the inhibition at 100 µM in series [4] worked out at 69%. The inhibition at 10 µM in series [5] worked out at 12%.

Consider `C=C1[C@H]2[C@H](OC(=O)CC(C)C)OC=C(CO[C@@H]3O[C@H](CO)[C@@H](O)[C@H](O)[C@H]3O)[C@@H]2C[C@@H]1O`, for which, in series [1], the inhibition at 24 h, 100 µM turned out to be 45%. The inhibition at 24 h, 10 µM in series [2] was found to be 16%. For the same compound, in series [3], the inhibition at 24 h, 1 µM is 9%. In addition, the inhibition at 100 µM in series [4] stood at 75%. Moreover, the inhibition at 10 µM in series [5] amounted to 18%.

With `CC(C)CC(=O)O[C@@H]1OC=C(CO)[C@@H]2CC=C(CO)[C@@H]12`, the inhibition at 24 h, 100 µM in series [1] came to 60%. Moreover, the inhibition at 24 h, 10 µM in series [2] stood at 25%. Further, the inhibition at 24 h, 1 µM in series [3] stood at 15%.

(Values after ChEMBL document CHEMBL1158998, “Studies on iridoids of tissue cultures of Penstemon serrulatus: isolation and their antiproliferative properties” (J Nat Prod, 1992).)
